Consider 18 compounds from ChEMBL document CHEMBL4680134, “Structural optimization of natural product nordihydroguaretic acid to discover novel analogues as AcrB inhibitors” (Eur J Med Chem, 2020).

A short description of data set [1]: Growth inhibition of Escherichia coli harboring AcrB deletion mutant at 64 ug/ml after 18 hrs by broth microdilution assay. The conditions noted are these: dose 64 µg/ml. In a few lines: (§1)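 MIC determined by 96-well broth microdilution in E. coli BW25113 expressing AcrB ((+)AcrB) and an isogenic acrB-deleted strain ((-)AcrB). Used to set the compound concentrations for synergy testing that produce no direct antibacterial effect.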
(In general: Dilution methods test growth across graded concentrations, often in twofold steps.)

The nature of data set [2]: Growth inhibition of Escherichia coli BW25113 expressing AcrB at 512 ug/ml after 18 hrs by broth microdilution assay. As to conditions: dose 512 µg/ml. An outline of the steps: as §1

For `Nc1ccc(CCCCc2ccc(O)c(O)c2)cc1`, the “growth inhibition (GI)” value in data set [1] and in data set [2] was “Non-Toxic” throughout.

Turning to `Oc1ccc(CCCCc2ccco2)cc1O`, the “growth inhibition (GI)” value in data set [1] and in data set [2] was “Non-Toxic” throughout.

Consider `CC(C)c1ccc(CCCCc2ccc(O)c(O)c2)cc1`, for which the “growth inhibition (GI)” value in data set [1] and in data set [2] was “Non-Toxic” throughout.

In the case of `Cc1ccc(CCCCc2ccc(O)c(O)c2)cc1`, the “growth inhibition (GI)” value in data set [1] and in data set [2] was “Non-Toxic” throughout.

As to `Oc1ccc(CCCCc2ccncc2)cc1O`, the “growth inhibition (GI)” value in data set [1] and in data set [2] was “Non-Toxic” throughout.

For `Oc1ccc(CCCCc2ccc(-c3ccccc3)cc2)cc1O`, the “growth inhibition (GI)” value in data set [1] and in data set [2] was “Non-Toxic” each time.

On to `Oc1ccc(CCCCc2ccccc2)cc1O`, for which the “growth inhibition (GI)” value in data set [1] and in data set [2] was “Non-Toxic” in each case.

As for `Oc1ccc2cc(CCCCc3ccc(O)c(O)c3)ccc2c1`, the “growth inhibition (GI)” value in data set [1] and in data set [2] was “Non-Toxic” each time.

On to `Oc1ccc(CCCCc2ccccn2)cc1O`, for which the “growth inhibition (GI)” value in data set [1] and in data set [2] was “Non-Toxic” each time.

Regarding `Cn1cc(CCCCc2ccc(O)c(O)c2)c2ccccc21`, the “growth inhibition (GI)” value in data set [1] and in data set [2] was “Non-Toxic” in each case.

For `Oc1ccc(CCCCc2ccc(O)c(O)c2)cc1`, the “growth inhibition (GI)” value in data set [1] and in data set [2] was “Non-Toxic” throughout.

`Oc1ccc(CCCCc2cccc3ccccc23)cc1O`: the “growth inhibition (GI)” value in data set [1] and in data set [2] was “Non-Toxic” each time.

With `CC(C)CCn1cc(CCCCc2ccc(O)c(O)c2)c2ccccc21`, the “growth inhibition (GI)” value in data set [1] and in data set [2] was “Non-Toxic” each time.

Take `CC(C)(C)c1ccc(CCCCc2ccc(O)c(O)c2)cc1`: the “growth inhibition (GI)” value in data set [1] and in data set [2] was “Non-Toxic” each time.

Take `CC(C)(C)c1ccc(C(=O)NCCc2ccc(O)c(O)c2)cc1`: the “growth inhibition (GI)” value in data set [1] and in data set [2] was “Non-Toxic” in each case.

Consider `Oc1ccc(CCCCc2c3ccccc3cc3ccccc23)cc1O`, for which the “growth inhibition (GI)” value in data set [1] and in data set [2] was “Non-Toxic” each time.

On to `Oc1ccc(CCCCc2ccc(F)cc2)cc1O`, for which the “growth inhibition (GI)” value in data set [1] and in data set [2] was “Non-Toxic” in each case.

Regarding `Oc1ccc(CCCC(c2ccccc2)c2ccccc2)cc1O`, the “growth inhibition (GI)” value in data set [1] and in data set [2] was “Non-Toxic” each time.
